Test results: ChEMBL document CHEMBL4428038, “Overcoming chloroquine resistance in malaria: Design, synthesis and structure-activity relationships of novel chemoreversal agents” (Eur J Med Chem, 2016)
pEC50: −log10 of the molar value. The source made the active and inactive calls. The calls are words filed in the database; no cut-off is given here.

Columns and labels:
[1] = Therapeutic index, ratio of IC50 for human AC10 cells to EC50 for chloroquine-resistant Plasmodium falciparum K1 isolate MRA-159 CRT CVIET haplotype mutant; format: toxicity; conditions: read-out: Ratio IC50/EC50
How it was run: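 Host-cell IC50 was measured by ATP-luminescence viability assay in TAMH hepatocytes (mean of n = 4 independent determinations) or AC10 cardiomyocytes. Each IC50 was divided by the K1 EC50, the concentration of chemoreversal agent that halves the chloroquine concentration needed for 50% parasite inhibition.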

[2] = test system: Plasmodium falciparum 7G8; experiment: Inhibition of CRT SVMNT haplotype mutant in intermediate chloroquine-resistant Plasmodium falciparum 7G8 isolate MRA-154 t assessed as reversal of chloroquine resistance by measuring reduction in chloroquine IC50 at 500 nM relative to chloroquine alone
[3] = test system: T1, Chloroquine resistance transporter (Plasmodium falciparum), Q9N623 [K76T]; experiment: Inhibition of CRT K76T mutant in chloroquine/artemisinin-resistant Plasmodium falciparum ARS233 assessed as reversal of chloroquine resistance by measuring reduction in chloroquine IC50 at 500 nM relative to chloroquine alone
T1 sequence (whole entry): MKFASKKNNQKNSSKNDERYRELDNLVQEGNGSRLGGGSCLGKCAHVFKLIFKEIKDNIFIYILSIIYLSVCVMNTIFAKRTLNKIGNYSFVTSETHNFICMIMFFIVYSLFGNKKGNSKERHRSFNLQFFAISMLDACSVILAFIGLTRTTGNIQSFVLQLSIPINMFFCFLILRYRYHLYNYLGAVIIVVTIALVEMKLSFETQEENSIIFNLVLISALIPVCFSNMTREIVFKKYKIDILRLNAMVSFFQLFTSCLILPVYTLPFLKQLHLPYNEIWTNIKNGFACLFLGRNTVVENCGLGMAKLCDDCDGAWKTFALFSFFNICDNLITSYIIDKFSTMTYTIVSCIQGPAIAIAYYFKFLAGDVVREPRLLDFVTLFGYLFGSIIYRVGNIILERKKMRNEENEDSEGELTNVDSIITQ

Plasmodium falciparum [4] = experiment: Intrinsic antimalarial activity against intermediate chloroquine-resistant Plasmodium falciparum 7G8 isolate MRA-154 harboring CRT SVMNT haplotype mutant assessed as reduction in parasite viability at 500 nM; format: functional, organism-based
Plasmodium falciparum [5] = experiment: Potentiation of chloroquine-induced antimalarial activity against chloroquine-sensitive Plasmodium falciparum 3D7 isolate MRA-102 assessed as concentration required for 50% reduction in chloroquine IC50 at 500 nM relative to chloroquine alone; format: functional, organism-based
[6] = (§1) Inhibition of CRT SVMNT haplotype mutant in intermediate chloroquine-resistant Plasmodium falciparum 7G8 isolate MRA-154 assessed as reversal of chloroquine resistance by measuring reduction in chloroquine IC50 relative to chloroquine alone
How it was run: (§2)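 Chloroquine IC50 was determined in the presence of a fixed 500 nM chemoreversal agent, against chloroquine alone. The RMI is the ratio of chloroquine IC50 with agent to chloroquine IC50 alone. Mean of n = 3; two-tailed t test versus chloroquine without agent.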

[7] = test system: Plasmodium falciparum 7G8; experiment: as §1; how it was run: as §2
Plasmodium falciparum K1 = experiment: Inhibition of CRT CVIET haplotype mutant in chloroquine-resistant Plasmodium falciparum K1 isolate MRA-159 assessed as reversal of chloroquine resistance by measuring reduction in chloroquine IC50 at 500 nM relative to chloroquine alone
[8] = Aqueous kinetic solubility of compound in pH 7.4 solution incubated for 24 hrs; format: physicochemical; conditions: aqueous solution pH 7.4, pH 7.4; read-out: Kinetic_solubility
[9] = Permeability of compound incubated for 6 hrs at pH 7.4 by PAMPA; format: ADME; conditions: read-out: Peff
[10] = test system: T1, Chloroquine resistance transporter (Plasmodium falciparum), Q9N623 [K76T]; experiment: Inhibition of CRT K76T mutant in chloroquine/artemisinin-resistant Plasmodium falciparum ARS272 assessed as reversal of chloroquine resistance by measuring reduction in chloroquine IC50 at 500 nM relative to chloroquine alone

Work on `c1ccc(CN[C@@H]2C3CCN(CC3)[C@@H]2Cc2ccccc2)cc1` (relative stereo) yielded a selectivity ratio [1] of 420, a Ratio IC50 [2] of 0.8 and a Ratio IC50 [3] of 0.43. For the same compound, the Activity (Plasmodium falciparum [4]) was “inactive”, the Activity (Plasmodium falciparum [5]) was “inactive” and the pEC50 [6] was 6.42. The inhibition [7] was “Dose-dependent effect”, the Ratio IC50 (Plasmodium falciparum K1) was 0.39 and the solubility kinetic at 24 h [8] was > 310 µg/mL. For the same compound, the Papp at 6 h [9] was 19.2 ×10⁻⁶ cm/s and the Ratio IC50 [10] was 0.43.
